One data set has as its target T1, DNA topoisomerase 1 (Homo sapiens, UniProt P11387).
T1 sequence (P11387 whole entry): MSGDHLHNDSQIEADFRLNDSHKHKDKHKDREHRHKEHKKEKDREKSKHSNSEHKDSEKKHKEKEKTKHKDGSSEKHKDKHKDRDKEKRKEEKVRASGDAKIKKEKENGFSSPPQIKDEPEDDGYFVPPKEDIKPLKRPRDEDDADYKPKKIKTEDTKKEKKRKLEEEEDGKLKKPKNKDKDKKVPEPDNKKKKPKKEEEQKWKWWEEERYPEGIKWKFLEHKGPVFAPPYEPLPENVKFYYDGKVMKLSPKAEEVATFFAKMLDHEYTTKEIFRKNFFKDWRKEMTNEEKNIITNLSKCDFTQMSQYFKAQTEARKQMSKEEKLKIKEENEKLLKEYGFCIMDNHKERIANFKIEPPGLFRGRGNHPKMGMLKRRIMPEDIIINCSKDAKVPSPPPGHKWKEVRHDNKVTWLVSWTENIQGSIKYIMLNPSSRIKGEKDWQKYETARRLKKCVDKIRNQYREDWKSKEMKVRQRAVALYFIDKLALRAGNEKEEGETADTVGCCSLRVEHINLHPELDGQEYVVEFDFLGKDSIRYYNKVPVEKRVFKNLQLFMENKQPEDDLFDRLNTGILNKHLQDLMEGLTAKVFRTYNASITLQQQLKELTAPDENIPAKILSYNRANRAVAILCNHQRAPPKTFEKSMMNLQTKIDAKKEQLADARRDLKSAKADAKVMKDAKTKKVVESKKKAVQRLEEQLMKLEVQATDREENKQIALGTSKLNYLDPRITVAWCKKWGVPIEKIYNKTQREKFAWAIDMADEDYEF
The data set can be described thus: Inhibition of human DNA topoisomerase 1-mediated DNA cleavage assessed as relaxation of supercoiled pBR322 plasmid DNA after 15 mins by densitometer.

The subject of data set [1] is Mus musculus. The data set can be described thus: Toxicity in human MX1 cells xenografted iv dosed nude mouse. It counts as organism-based. The following applies: in vivo. The method in brief:
(§1)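 Toxicity was taken as LD10, the approximate dose lethal to 10% of nude mice at the treatment schedule. Mice bore subcutaneous side-flank MKN-45 or MX-1 xenografts and received iv dosing, either five times/week or twice/week for two consecutive weeks.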

Data set [2] can be described thus: Safety margin, ratio of LD10 for nude mouse to GID75 for human MX1 cells. It counts as toxicity, cell-based. In a few lines: (§2)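 Nude mice carried MKN-45 or MX-1 tumours implanted subcutaneously in a side flank. Compounds were given iv, either five times/week or twice/week for two consecutive weeks. The twice/week arm started once tumours reached 0.2 cm³ or larger. GID75 is the approximate dose giving 75% tumour growth inhibition, and LD10 is the approximate 10% lethal dose at that schedule. Safety margin = LD10/GID75.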

Data set [3] addresses Epidermal growth factor receptor (Homo sapiens, UniProt P00533). The data set can be described thus: Inhibition of EGFR. The method in brief:
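Kinase-inhibition assay against EGF receptor kinase, with Poly(Glu4Tyr1) as substrate.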

A further data set concerns DLD-1. The data set is described as follows: Cytotoxicity against human DLD1 cells after 72 hrs. It counts as functional, cell-based. The following applies: DLD-1, 72 h.
Data set [4] is described as follows: Safety margin, ratio of LD10 for nude mouse to GID75 for human MKN45 cells. The class given is toxicity, cell-based. The following applies: mkn-45. The method in brief: as §2
Data set [5] has as its system Mus musculus. The data set is described as follows: Toxicity in human MKN45 cells xenografted iv dosed nude mouse. The class given is organism-based, MKN-45. The following applies: in vivo. In a few lines:
as §1
A general note: In xenograft studies the graft and the host belong to different species.

For data set [6], the system named is MKN-45. The data set is described as follows: Cytotoxicity against human MKN45 cells after 72 hrs. The class given is functional, cell-based. The following applies: MKN-45, 72 h. In a few lines: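 MKN-45 human stomach cancer cells were incubated with compound for 72 h. Cytotoxicity was measured by the colorimetric tetrazolium-formazan method and by sulforhodamine B dye staining.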

The subject of the next data set is P388/S. The data set is described as follows: Cytotoxicity against mouse P388/S cells after 72 hrs by colorimetric tetrazolium-formazan method. It counts as functional, cell-based. In a few lines:
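Murine leukaemia P388 cells were exposed to compound for 72 h. Viability was read by the colorimetric tetrazolium-formazan method.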

For data set [7], the system named is MKN-45. The data set is described as follows: Antitumor activity in human MKN45 cells xenografted iv dosed nude mouse assessed as tumor growth inhibition administered 5 times per week for 2 weeks at tumor growth of >= 0.2 cm2. It counts as functional. The method in brief: (§3)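 Human MKN-45 (stomach) or MX-1 (breast) cells implanted subcutaneously into a side flank of nude mice. Compound given iv five times/week. GID₇₅ is the approximate dose giving 75% growth inhibition. LD₁₀ is the approximate 10% lethal dose at that schedule. Safety margin is LD₁₀/GID₇₅.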

Data set [8] is described as follows: Inhibition of PKC. In a few lines: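 Protein kinase C inhibition assay, with Histone II-As as substrate.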
In another data set the test system is MX1. The data set is described as follows: Antitumor activity in human MX1 cells xenografted iv dosed nude mouse assessed as tumor growth inhibition administered 5 times per week for 2 weeks at tumor growth of >= 0.2 cm2. The class given is functional. In a few lines: as §3

A value given as a limit tells only on which side of the number the result lay.

The text below walks through data of ChEMBL document CHEMBL1138509, “Synthesis and biological activities of topoisomerase I inhibitors, 6-arylmethylamino analogues of edotecarin” (J Med Chem, 2009).

Sequence of Epidermal growth factor receptor (P00533 whole entry): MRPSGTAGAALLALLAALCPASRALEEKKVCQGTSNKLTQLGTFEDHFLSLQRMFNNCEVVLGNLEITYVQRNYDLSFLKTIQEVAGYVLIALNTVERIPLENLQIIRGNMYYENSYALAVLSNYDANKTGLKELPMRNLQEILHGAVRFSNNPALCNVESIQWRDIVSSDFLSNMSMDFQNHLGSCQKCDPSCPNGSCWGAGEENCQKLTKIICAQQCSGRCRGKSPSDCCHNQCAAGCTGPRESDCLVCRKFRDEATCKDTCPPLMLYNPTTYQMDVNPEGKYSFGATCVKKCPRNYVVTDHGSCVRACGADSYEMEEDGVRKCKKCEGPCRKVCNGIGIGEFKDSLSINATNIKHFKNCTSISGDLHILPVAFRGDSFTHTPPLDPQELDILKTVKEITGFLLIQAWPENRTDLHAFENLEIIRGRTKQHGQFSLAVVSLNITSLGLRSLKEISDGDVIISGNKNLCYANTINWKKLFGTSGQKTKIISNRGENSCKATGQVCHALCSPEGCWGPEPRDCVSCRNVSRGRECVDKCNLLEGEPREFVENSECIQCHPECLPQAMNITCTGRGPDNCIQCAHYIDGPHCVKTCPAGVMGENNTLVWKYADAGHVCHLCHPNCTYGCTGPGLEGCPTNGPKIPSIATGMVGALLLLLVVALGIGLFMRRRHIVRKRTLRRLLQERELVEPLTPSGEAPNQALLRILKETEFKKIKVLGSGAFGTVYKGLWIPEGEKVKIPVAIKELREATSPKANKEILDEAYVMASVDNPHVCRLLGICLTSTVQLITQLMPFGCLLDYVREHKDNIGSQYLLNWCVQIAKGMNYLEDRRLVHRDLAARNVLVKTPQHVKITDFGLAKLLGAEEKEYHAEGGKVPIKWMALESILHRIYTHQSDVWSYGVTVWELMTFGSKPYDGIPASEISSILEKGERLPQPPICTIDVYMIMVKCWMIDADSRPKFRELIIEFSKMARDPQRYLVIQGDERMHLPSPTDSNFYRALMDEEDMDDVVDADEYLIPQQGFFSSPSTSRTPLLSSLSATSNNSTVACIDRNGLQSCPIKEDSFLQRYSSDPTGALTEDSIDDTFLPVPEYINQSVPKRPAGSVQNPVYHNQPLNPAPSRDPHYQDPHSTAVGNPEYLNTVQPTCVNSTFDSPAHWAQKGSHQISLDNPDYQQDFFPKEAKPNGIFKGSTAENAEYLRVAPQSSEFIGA

The EC50 is the concentration giving half of the maximal effect. Usually IC50 stands for the concentration needed to halve the response being measured. The low end stands for inhibition by little substance, the high end for a need for much substance. Take `O=C1c2c(c3c4ccc(O)cc4n([C@@H]4O[C@H](CO)[C@@H](O)[C@H](O)[C@H]4O)c3c3[nH]c4cc(O)ccc4c23)C(=O)N1NC(CO)CO` [EDOTECARIN]: at DNA topoisomerase 1, the 50% effective concentration (EC50) is 51 nM. Moreover, the LD10 with Mus musculus [1] was greater than 2000 mg/m2; with Mus musculus [5], greater than 1600 mg/m2. The selectivity ratio in data set [2] was greater than 13; in data set [4] it was greater than 36. The IC50 is greater than 200000 nM in data set [3]; 70 nM in the data set with DLD-1; 4.8 nM with MKN-45 [6]; 1.5 nM with P388/S; 18000 nM in data set [8]. Also, the GID75 in the data set on MKN-45 [7] is listed as 45 mg/m2; with MX1, 160 mg/m2.
